Experimental data: ChEMBL document CHEMBL2176974, “A bactericidal guanidinomethyl biaryl that alters the dynamics of bacterial FtsZ polymerization” (J Med Chem, 2012)
Numbering of substitutions follows the chain as printed. Activity calls are given as the source filed them. The calls are words filed in the database; no cut-off is given here.

Columns and labels:
Enterococcus faecalis [1] = test: Stimulation of Enterococcus faecalis FtsZ self-polymerization by microtiter plate-based light scattering assay
[2] = molecular target: T1, Cell division protein FtsZ (Escherichia coli K-12) (UniProt P0A9A6); test: Binding affinity to Escherichia coli FtsZ at 40 uM by fluorescence anisotropy BoGTPgammaS competition assay
T1 sequence (whole entry): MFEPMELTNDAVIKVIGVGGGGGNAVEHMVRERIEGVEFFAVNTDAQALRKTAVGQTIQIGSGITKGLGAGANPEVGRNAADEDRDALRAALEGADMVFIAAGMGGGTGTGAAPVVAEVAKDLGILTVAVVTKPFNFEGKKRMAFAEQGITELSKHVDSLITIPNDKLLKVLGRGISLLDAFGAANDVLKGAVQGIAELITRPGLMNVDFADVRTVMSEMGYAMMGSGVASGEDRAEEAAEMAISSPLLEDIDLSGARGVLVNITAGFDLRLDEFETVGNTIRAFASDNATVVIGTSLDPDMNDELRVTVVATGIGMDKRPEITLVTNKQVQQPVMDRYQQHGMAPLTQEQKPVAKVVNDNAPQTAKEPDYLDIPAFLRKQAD
Procedure, shortened: (§1)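 Competition with fluorescent BoGTPγS. BoGTPγS (1 μM final) was mixed with 5 μM FtsZ and compound or unlabeled GTP at 0–40 μM. Buffer was 50 mM Tris·HCl pH 7.4, 50 mM KCl, 2 mM magnesium acetate. After 5 min at 25 °C, anisotropy was read at excitation 488 nm and emission 510 nm, in triplicate and averaged.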

[3] = Selectivity index, ratio of Kd for Enterococcus faecalis FtsZ to Kd for Staphylococcus aureus FtsZ
Procedure, shortened: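 Buffer was 50 mM Tris·HCl pH 7.4, 50 mM KCl, 2 mM magnesium acetate. Kd came from nonlinear least-squares fits, and the index is the ratio of the two Kd values.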

[4] = molecular target: Tubulin beta chain (Sus scrofa) (UniProt P02554); test: Effect on MAP-rich pig beta-tubulin polymerization at 40 ug/mL by microtiter plate-based light scattering assay
Procedure, shortened: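 MAP-rich porcine tubulin (70% β-tubulin, 30% MAPs) at 2 mg/mL with 1 mM GTP. Buffer was 80 mM PIPES·NaOH pH 7.0, 2 mM MgCl₂, 1 mM EGTA. Light scattering was followed as A340 continuously at 37 °C for 60 min, against a DMSO vehicle.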

[5] = molecular target: T2, Cell division protein FtsZ (Staphylococcus aureus) (UniProt P0A031); test: Binding affinity to Staphylococcus aureus FtsZ expressed in Escherichia coli BL21 (DE3) at 40 uM by fluorescence anisotropy BoGTPgammaS competition assay
T2 sequence (whole entry): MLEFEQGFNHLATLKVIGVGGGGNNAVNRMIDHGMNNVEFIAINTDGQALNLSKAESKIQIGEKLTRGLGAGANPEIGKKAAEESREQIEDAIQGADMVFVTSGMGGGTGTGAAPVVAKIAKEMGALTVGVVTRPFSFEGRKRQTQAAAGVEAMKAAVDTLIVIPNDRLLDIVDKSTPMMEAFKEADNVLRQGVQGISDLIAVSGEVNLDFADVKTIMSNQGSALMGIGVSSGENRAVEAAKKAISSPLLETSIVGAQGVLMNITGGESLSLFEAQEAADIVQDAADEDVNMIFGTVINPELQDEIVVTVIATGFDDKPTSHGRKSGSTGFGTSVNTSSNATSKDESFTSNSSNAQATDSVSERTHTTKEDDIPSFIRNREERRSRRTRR
Procedure, shortened: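 Competition: 1 μM BODIPY-GTPγS with 0 or 5 μM SaFtsZ and compound at 0–40 μM in 50 mM Tris·HCl pH 7.4, 50 mM KCl, 2 mM magnesium acetate. After 5 min at 25 °C, anisotropy read at excitation 488 / emission 510 nm, 4 nm bandwidths, triplicate. Unlabeled GTP used as the positive control.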

[6] = molecular target: T2, Cell division protein FtsZ (Staphylococcus aureus); test: Stimulation of Staphylococcus aureus FtsZ assembly and bundling at 20 ug/mL by transmission electron microscopy
Procedure, shortened: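 SaFtsZ polymerized with 20 μg/mL compound under light-scattering assay conditions (10 μM protein, 1 mM GTP, 1 mM CaCl2, pH 7.4). Reaction diluted 1:10 in polymerization buffer, applied to glow-discharged Formvar/carbon grids, negatively stained with 1% phosphotungstic acid for 1 min, and imaged by TEM at 80 kV.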

[7] = system: T3, Cell division protein FtsZ (Staphylococcus aureus), P0A031 [E185A]; test: Binding affinity to Staphylococcus aureus FtsZ E185A mutant self-polymerization at 10 ug/mL by microtiter plate-based light scattering assay
T3 sequence (whole entry): T2 sequence (whole entry) with E185A

Enterococcus faecalis [8] = test: Binding affinity to Enterococcus faecalis FtsZ at 40 um by fluorescence anisotropy BoGTPgammaS competition assay; procedure, shortened: as §1

Sequence of Tubulin beta chain (Sus scrofa) (P02554 whole entry): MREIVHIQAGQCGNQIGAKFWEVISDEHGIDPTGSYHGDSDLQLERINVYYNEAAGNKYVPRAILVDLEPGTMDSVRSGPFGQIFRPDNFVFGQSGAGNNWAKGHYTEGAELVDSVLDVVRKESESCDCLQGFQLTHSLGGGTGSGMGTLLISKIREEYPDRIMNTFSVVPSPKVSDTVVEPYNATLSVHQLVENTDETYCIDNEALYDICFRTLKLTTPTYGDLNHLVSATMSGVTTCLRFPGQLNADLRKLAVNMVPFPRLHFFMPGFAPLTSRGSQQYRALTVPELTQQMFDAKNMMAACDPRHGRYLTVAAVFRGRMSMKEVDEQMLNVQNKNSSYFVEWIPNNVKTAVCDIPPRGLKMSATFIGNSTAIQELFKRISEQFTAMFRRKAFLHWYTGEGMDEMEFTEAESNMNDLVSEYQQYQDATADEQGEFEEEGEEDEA

Which results are given for `CC(C)(C)c1ccc(-c2cccc(CNC(=N)N)c2)cc1`?
Activity (Enterococcus faecalis [1]): Dose-dependent effect; Activity [2]: inactive; Ratio [3]: 6; Activity [4]: inactive; Activity [5]: inactive; Activity [6]: Active; Activity [7]: inactive; Activity (Enterococcus faecalis [8]): inactive
